In PubChem BioAssay AID624177 (Southern Research Specialized Biocontainment Screening …, 2012):
Calls of active or inactive are those of the source.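 The calls were made as follows: active = inhibition of 30% or more at any tested concentration; inactive = the rest.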

Molecular target: M18 aspartyl aminopeptidase (Plasmodium falciparum)
Experiment: inhibition of P. falciparum M18 aminopeptidase – biochemical, QFRET fluorogenic substrate, set 2, dose response (AID 624177)
Conditions: recombinant PfM18AAP, H-Glu-NHMec fluorogenic substrate cleavage; for inhibition: at 100 µM (top of the series)
Procedure, shortened: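 signal = NHMec fluorescence, excitation 370 nm, emission 460 nm | material = purified recombinant P. falciparum M18 aspartyl aminopeptidase (rPFM18AAP) | quantity = enzyme at 5 µg/mL final | compound dosing = 10 concentrations, 1:2 steps, 100–0.2 µM | medium = Tris buffer pH 7.5 with 2 mM CoCl2, 2% DMSO | incubation = 90 min reaction, room temperature | control set = no-enzyme background control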

Row | Structure (SMILES) | IC50 | inhibition
1 | CN(CCc1ccc(O)c(O)c1)c1ccnc2cc(Cl)ccc12 | 8.46 µM | 
2 | Oc1ccc(CCCNc2c3c(nc4ccccc24)CCCC3)cc1O | 10.8 µM | 
3 | Nc1c2ccccc2nc2ccccc12 |  | inactive
4 | CC(C)(CNc1ccnc2ccccc12)c1ccc(O)c(O)c1 | 47.6 µM | 
5 | CN(CCCc1ccc(O)c(O)c1)c1ccnc2ccccc12 | 10.3 µM | 
6 | Oc1ccc(C2CCN(c3ccnc4ccccc34)C2)cc1O (centres undefined) | 6.55 µM | 
7 | CN(CCCc1ccc(O)c(O)c1)c1c2ccccc2nc2ccccc12 | 40.1 µM | 
8 | CC(Cc1ccc(O)c(O)c1)Nc1ccnc2ccccc12 (centres undefined) | 16.6 µM | 
9 | Cc1cccc2c(N(C)CCc3ccc(O)c(O)c3)ccnc12 | 11.9 µM | 
10 | CN(CCc1ccc(O)c(O)c1)c1ccnc2c(F)cccc12 | 8.76 µM | 
11 | Oc1ccc(CCNc2ccnc3c(F)cccc23)cc1O | 9.8 µM | 
12 | Oc1ccc(C2CCN(c3ccnc4ccccc34)CC2)cc1O | 4.6 µM | 
13 | Oc1cccc(CCNc2ccnc3ccccc23)c1O | 16.5 µM | 
14 | CN(CCc1ccc(O)c(O)c1)c1ncnc2ccccc12 | 7.69 µM | 
15 | CN(CCc1ccc(O)c(O)c1)c1c2ccccc2nc2ccccc12 | 30 µM | 
16 | Oc1ccc(C2CCCN(c3ccnc4ccccc34)C2)cc1O (centres undefined) | 7.32 µM | 
17 | CCN(CCc1ccc(O)c(O)c1)c1c2ccccc2nc2ccccc12 | 16.9 µM | 
18 | Clc1c2c(nc3ccccc13)CCCC2 |  | inactive

More lines, now with the values ahead:

Row | IC50 | inhibition | Structure (SMILES)
19 |  | inactive | COc1ccc(CCCN(C)c2c3ccccc3nc3ccccc23)cc1OC
20 | 11.9 µM |  | Cc1cc(N(C)CCc2ccc(O)c(O)c2)c2ccccc2n1
21 |  | inactive | COc1ccc(CCNc2ccnc3c(F)cccc23)cc1OC
22 | 14.5 µM |  | Cc1cccc2c(NCCc3ccc(O)c(O)c3)ccnc12
23 |  | inactive | CCOc1ccc2nccc(N(C)CCc3ccc(OC)c(OC)c3)c2c1
24 |  | inactive | COc1ccc(CCNc2ccnc3c(C)cccc23)cc1OC
25 |  | inactive | COc1ccc(CCNc2cc(C)nc3ccccc23)cc1OC
26 |  | inactive | COc1ccc(C2CCN(c3ccnc4ccccc34)C2)cc1OC (centres undefined)
27 |  | inactive | COc1ccc(CCN(C)c2ccnc3c(C)cccc23)cc1OC
28 |  | inactive | CCOc1ccc2nccc(NCCc3ccc(OC)c(OC)c3)c2c1
29 |  | inactive | COc1cc(Br)c(CCNc2c3c(nc4ccccc24)CCCC3)cc1OC
30 |  | inactive | COc1ccc(CCCNc2c3c(nc4ccccc24)CCCC3)cc1OC
31 |  | inactive | COc1ccc(CCN(C)c2ncnc3ccccc23)cc1OC
32 |  | inactive | COc1cc(Br)c(CCNc2c3ccccc3nc3ccccc23)cc1OC
33 |  | inactive | CCN(CCc1ccc(OC)c(OC)c1)c1c2ccccc2nc2ccccc12
34 |  | inactive | COc1ccc(CCNc2c3c(nc4ccc(C)cc24)CCCC3)cc1OC
35 |  | inactive | COc1ccc(CCN(C)c2ccnc3cc(Cl)ccc23)cc1OC
36 |  | inactive | COc1ccc(CCNc2ncnc3ccccc23)cc1OC
37 |  | inactive | COc1cc(Br)c(CCNc2ccnc3ccccc23)cc1OC
38 |  | inactive | COc1ccc(CCN(C)c2ccnc3c(F)cccc23)cc1OC
39 |  | inactive | COc1ccc(CCNc2ccnc3cc(Cl)ccc23)cc1OC
40 |  | inactive | COc1ccc(CCN(C)c2c3ccccc3nc3ccccc23)cc1OC
41 |  | inactive | COc1ccc(CCNC(=O)c2cc(C)ccc2N)cc1OC
42 |  | inactive | COc1ccc(CCN(C)c2cc(C)nc3ccccc23)cc1OC
43 |  | inactive | COc1ccc(C2CCN(c3ccnc4ccccc34)CC2)cc1OC
44 | 14.8 µM |  | Oc1ccc(CCNc2ccnc3cc(Cl)ccc23)cc1O
